Activity calls are given as the source filed them. The rule behind the calls is not given here.
Assays:
[1] = Inhibition of AmpC beta-lactamase
Klebsiella pneumoniae = assay: Antimicrobial activity against AmpC-beta lactamase producing Klebsiella pneumoniae by disk diffusion assay; assay type: functional, organism-based
[2] = molecular target: AmpC (Klebsiella pneumoniae) (UniProt Q84AD8); assay: Inhibition of Klebsiella pneumoniae AmpC beta-lactamase DHA-1 assessed as increase in ceftazidime-induced antibacterial activity by disk diffusion assay
[3] = Inhibition of beta-lactamase CTX-M-9
[4] = molecular target: Beta-lactamase CTX-M-14 (Escherichia coli) (UniProt Q9L5C7); assay: Inhibition of Escherichia coli class A beta-lactamase CTX-M-14 assessed as fold decrease in Ceftazidime MIC […]
How it was run: (§1)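 MICs were measured on clinical isolates following CLSI guidelines in Mueller-Hinton medium. Inhibitor was dissolved in 50% DMSO, with final DMSO below 5%, and combined with ceftazidime at a 1:1 β-lactam:inhibitor ratio. Fold change is compared with ceftazidime alone. Values are means of three independent experiments.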

Pseudomonas aeruginosa = assay: Inhibition of Pseudomonas aeruginosa beta-lactamase class C assessed as fold decrease in Ceftazidime MIC […]; how it was run: as §1
Enterobacter cloacae = assay: Inhibition of Enterobacter cloacae beta-lactamase class C assessed as fold decrease in Ceftazidime MIC […]; how it was run: as §1
Citrobacter freundii = assay: Inhibition of Citrobacter freundii beta-lactamase class C assessed as fold decrease in Ceftazidime MIC […]; how it was run: as §1
Escherichia coli = assay: Inhibition of Escherichia coli beta-lactamase class C assessed as fold decrease in Ceftazidime MIC […]; how it was run: as §1
[5] = molecular target: AmpC (Klebsiella pneumoniae) (UniProt Q84AD8); assay: Inhibition of Klebsiella pneumoniae AmpC beta-lactamase DHA-1 assessed as fold decrease in Ceftazidime MIC […]; how it was run: as §1

Question: For `CS(=O)(=O)NCB(O)O` [PINACOL(METHANESULFONYLAMINO)METHANEBORONATE], which Ki [1] is on record?
Answer: 789 nM

Question: With `CCOc1ccc2ccccc2c1S(=O)(=O)NCB(O)O` as the molecule, how does the Ki [1] read?
Answer: 670 nM

Question: For `COC(=O)c1ccc(CS(=O)(=O)NCB2OC(C)(C)C(C)(C)O2)cc1`, which Ki [1] is on record?
Answer: 120 nM

Question: Which Ki [1] does the source give for `O=C(Cc1cccs1)N[C@H](B(O)O)c1cccc(C(=O)O)c1` here?
Answer: 1 nM

Question: For `O=C(O)c1ccc(CS(=O)(=O)NCB(O)O)cc1`, which Activity (Klebsiella pneumoniae) is on record?
Answer: inactive

Question: And the Activity [2]?
Answer: Active

Question: What about the IC50 [3] of the same molecule?
Answer: 1500 nM

Question: For `O=S(=O)(Cc1ccccc1)N[C@@H](Cc1ccccc1)B(O)O`, which Ki [1] is on record?
Answer: 3720 nM

Question: Which Ki [1] does the source give for `Nc1cccc(CS(=O)(=O)NCB(O)O)c1` here?
Answer: 106 nM

Question: With `O=[N+]([O-])c1cccc(CS(=O)(=O)NCB(O)O)c1` as the molecule, how does the Ki [1] read?
Answer: 189 nM

Question: With `Cc1ccc(S(=O)(=O)NCB(O)O)cc1` as the molecule, how does the Ki [1] read?
Answer: 210 nM

Question: For `O=C(Cc1ccccc1)NCB(O)O`, which Ki [1] is on record?
Answer: 570 nM

Question: With `O=S(=O)(Cc1ccccc1)NCB(O)O` [PINACOL(PHENYLMETHANESULFONYLAMINO)METHANEBORONATE] as the molecule, how does the fold change (FC) [4] read?
Answer: 16

Question: What about the fold change (FC) (Pseudomonas aeruginosa) of the same molecule?
Answer: 8

Question: What about the fold change (FC) (Enterobacter cloacae) of the same molecule?
Answer: 8

Question: And the fold change (FC) (Citrobacter freundii)?
Answer: 8

Question: And the Activity (Klebsiella pneumoniae)?
Answer: inactive

Question: And the fold change (FC) (Escherichia coli)?
Answer: 8

Question: And the Activity [2]?
Answer: Active

Question: And the fold change (FC) [5]?
Answer: 8

Question: And the IC50 [3]?
Answer: 6870 nM

Question: Which Ki [1] does the source give for `O=C(Cc1cccs1)N[C@@H](Cc1cccc(C(=O)O)c1)B(O)O` here?
Answer: 39 nM
